According to ChEMBL document CHEMBL3259659, “Polyisoprenylated methylated protein methyl esterase: a putative biomarker and therapeutic target for pancreatic cancer” (Eur J Med Chem, 2014):
Calls of active or inactive are those of the source. The rule behind the calls is not given here.

How the values were obtained:
[1] = (§1) Cytotoxicity against human BxPC3 cells after 48 hrs by fluorescence assay; type: functional, cell-based; conditions: BXPC-3, 48 h
How it was run: (§2)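 Cells from ATCC, kept at 37°C in 5% CO2 to about 80% confluence, trypsinized and plated at 1×10^4 cells/well in medium with 5% FBS. Treated with PCAIs 0–20 μM for 48 h. Viability by resazurin (0.02% in Dulbecco PBS, 20 μL added), fluorescence read after 2 h at ex 560/em 590 nm. EC50 by nonlinear regression of concentration-response.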

[2] = Lipophilicity, log D of the compound; type: physicochemical; conditions: octanol/water
BXPC-3 [3] = test: Cytotoxicity against human BxPC3 cells at 20 uM after 24 to 72 hrs by fluorescence assay; type: functional, cell-based
How it was run: (§3)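 Same viability method: cells plated at 1×10^4 cells/well in 5% FBS medium, exposed to 20 μM PCAI for 24, 48 and 72 h. Resazurin (0.02% in Dulbecco PBS) added, fluorescence ex 560/em 590 nm read 2 h later.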

[4] = (§4) Cytotoxicity against human MIAPaCa2 cells harboring K-Ras mutant oncogene after 48 hrs by fluorescence assay; type: functional, cell-based; conditions: MIA PaCa-2, 48 h; how it was run: as §2
MIA PaCa-2 [5] = test: Cytotoxicity against human MIAPaCa2 cells harboring K-Ras mutant oncogene at 20 uM after 24 to 72 hrs by fluorescence assay; type: functional, cell-based; how it was run: as §3
[6] = (§5) Inhibition of PMPMEase (unknown origin) using RD-PNB as substrate incubated for 15 mins prior to substrate addition measured after 2 hrs by RP-HPLC analysis; parameters: species or system Homo sapiens
How it was run: (§6)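 Enzyme (1 μg) preincubated 15 min with inhibitor (1–1000 μM, dissolved in water), then RD-PNB (1 mM, in DMSO) added. Incubated 2 h at 37°C in 100 mM Tris-HCl pH 7.4, stopped with methanol, centrifuged. Supernatant analysed by RP-HPLC with UV detection at 260 nm. IC50 by nonlinear regression; Ki derived from previously reported RD-PNB kinetics.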

Homo sapiens = species on record: Homo sapiens; test: as §5; how it was run: as §6
BXPC-3 [7] = test: as §1; type: functional, cell-based; how it was run: as §2
MIA PaCa-2 [8] = test: as §4; type: functional, cell-based; how it was run: as §2
MIA PaCa-2 [9] = test: Induction of apoptosis in human MIAPaCa2 cells harboring K-Ras mutant oncogene assessed as viable cells at 1 uM after 48 hrs by acridine orange/ethidium bromide staining-based fluorescence microscopy; type: functional, cell-based
How it was run: (§7)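 5×10^4 MIA PaCa-2 cells cultured in chamber slide wells and treated 48 h at 0.5, 1 and 2 μM in 5% FBS. Stained with acridine orange/ethidium bromide (10 μg/mL). Imaged by fluorescence microscopy (x40 objective, 480/30 nm excitation). Green intact nuclei scored as viable; bright green fragmented nuclei as early apoptotic; orange-red condensed nuclei as apoptotic.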

MIA PaCa-2 [10] = test: Induction of apoptosis in human MIAPaCa2 cells harboring K-Ras mutant oncogene at 0.5 to 2 uM after 48 hrs by acridine orange/ethidium bromide staining-based fluorescence microscopy; type: functional, cell-based; how it was run: as §7
MIA PaCa-2 [11] = test: Induction of apoptosis in human MIAPaCa2 cells harboring K-Ras mutant oncogene assessed as early apoptotic cells at 2 uM after 48 hrs by acridine orange/ethidium bromide staining-based fluorescence microscopy; type: functional, cell-based; how it was run: as §7

Structure (SMILES): CC(C)=CCC/C(C)=C/CC/C(C)=C/CSc1ccccc1C(N)=O
- EC50 [1]: > 20 µM
- logD [2]: 6.03
- Activity (BXPC-3 [3]): inactive
- EC50 [4]: > 20 µM
- Activity (MIA PaCa-2 [5]): inactive

Structure (SMILES): CC(C)=CCC/C(C)=C/CC/C(C)=C/CSC[C@H](NC(=O)CCCCCN1CCCC1)C(=O)NC1CC1
- Ki [6]: 17.5 µM
- Activity (Homo sapiens): Dose-dependent effect
- EC50 [1]: > 20 µM
- Activity (BXPC-3 [7]): Dose-dependent effect
- logD [2]: 3.15
- Activity (MIA PaCa-2 [8]): Dose-dependent effect
- EC50 [4]: > 20 µM

Structure (SMILES): CC(C)=CCC/C(C)=C/CC/C(C)=C/CSC[C@H](NC(=O)CCCCCN1CCN(C)CC1)C(=O)NC1CCCC1
- Ki [6]: 10.1 µM
- Activity (Homo sapiens): Dose-dependent effect
- EC50 [1]: > 20 µM
- Activity (BXPC-3 [7]): Dose-dependent effect
- logD [2]: 4.55
- Activity (MIA PaCa-2 [8]): Dose-dependent effect
- EC50 [4]: 10.9 µM

Structure (SMILES): CC(C)=CCC/C(C)=C/CC/C(C)=C/CSC[C@H](NC(=O)CCCCCN1CCCC1)C(=O)NC1CCCC1
- Ki [6]: 3.7 µM
- Activity (Homo sapiens): Dose-dependent effect
- EC50 [1]: 6.8 µM
- Activity (BXPC-3 [7]): Dose-dependent effect
- logD [2]: 4.04
- Activity (MIA PaCa-2 [8]): Dose-dependent effect
- EC50 [4]: 3.2 µM

Structure (SMILES): CC(C)=CCC/C(C)=C/CC/C(C)=C/CSC[C@H](NC(=O)CCCCCN1CCN(C)CC1)C(=O)N1CCCCC1
- Ki [6]: 13 µM
- Activity (Homo sapiens): Dose-dependent effect
- EC50 [1]: 8.8 µM
- Activity (BXPC-3 [7]): Dose-dependent effect
- logD [2]: 4.27
- Activity (MIA PaCa-2 [8]): Dose-dependent effect
- EC50 [4]: 14.3 µM

Structure (SMILES): CC(C)=CCC/C(C)=C/CC/C(C)=C/CSC[C@H](NC(=O)CCCCCN1CCCC1)C(=O)NC1CCCCC1
- Ki [6]: 11.2 µM
- Activity (Homo sapiens): Dose-dependent effect
- EC50 [1]: 12.7 µM
- Activity (BXPC-3 [7]): Dose-dependent effect
- logD [2]: 4.48
- Activity (MIA PaCa-2 [8]): Dose-dependent effect
- EC50 [4]: 5.6 µM

Structure (SMILES): CC(C)=CCC/C(C)=C/CC/C(C)=C/CSC[C@H](NC(=O)CCCCCN1CCN(C)CC1)C(=O)NC1CCCCCCC1
- Ki [6]: 15.2 µM
- Activity (Homo sapiens): Dose-dependent effect
- Activity (MIA PaCa-2 [9]): inactive
- EC50 [1]: 7.5 µM
- Activity (BXPC-3 [7]): Dose-dependent effect
- Activity (MIA PaCa-2 [10]): Active
- logD [2]: 5.88
- Activity (MIA PaCa-2 [8]): Dose-dependent effect
- EC50 [4]: 2.5 µM
- Activity (MIA PaCa-2 [11]): Active

Structure (SMILES): CC(C)=CCC/C(C)=C/CC/C(C)=C/CSC[C@H](NC(=O)CCCCCN1CCCC1)C(=O)N1CCCCC1
- Ki [6]: 11 µM
- Activity (Homo sapiens): Dose-dependent effect
- EC50 [1]: 8.7 µM
- Activity (BXPC-3 [7]): Dose-dependent effect
- logD [2]: 3.76
- Activity (MIA PaCa-2 [8]): Dose-dependent effect
- EC50 [4]: 12.4 µM

Structure (SMILES): CC(C)=CCC/C(C)=C/CC/C(C)=C/CSC[C@H](NC(=O)CCCCCN1CCN(C)CC1)C(=O)NC1CCCCC1
- Ki [6]: 16.9 µM
- Activity (Homo sapiens): Dose-dependent effect
- EC50 [1]: 12 µM
- Activity (BXPC-3 [7]): Dose-dependent effect
- logD [2]: 4.99
- Activity (MIA PaCa-2 [8]): Dose-dependent effect
- EC50 [4]: 5.9 µM

Structure (SMILES): CC(C)=CCC/C(C)=C/CC/C(C)=C/CSC[C@H](NC(=O)CCCCCN1CCCC1)C(=O)NC1CCCCCCC1
- Ki [6]: 11.9 µM
- Activity (Homo sapiens): Dose-dependent effect
- EC50 [1]: 4 µM
- Activity (BXPC-3 [7]): Dose-dependent effect
- logD [2]: 5.37
- Activity (MIA PaCa-2 [8]): Dose-dependent effect
- EC50 [4]: 1.9 µM

Structure (SMILES): CC(C)=CCC/C(C)=C/CC/C(C)=C/CSC[C@H](NC(=O)CCCCCN1CCCC1)C(=O)N1CCCC1
- Ki [6]: 9.7 µM
- Activity (Homo sapiens): Dose-dependent effect
- EC50 [1]: 6.5 µM
- Activity (BXPC-3 [7]): Dose-dependent effect
- logD [2]: 3.31
- Activity (MIA PaCa-2 [8]): Dose-dependent effect
- EC50 [4]: 10.8 µM

Structure (SMILES): CC(C)=CCC/C(C)=C/CC/C(C)=C/CSC[C@H](NC(=O)CCCCCN1CCCC1)C(=O)NC1CCCCCC1
- Ki [6]: 11.6 µM
- Activity (Homo sapiens): Dose-dependent effect
- EC50 [1]: 5.8 µM
- Activity (BXPC-3 [7]): Dose-dependent effect
- logD [2]: 4.93
- Activity (MIA PaCa-2 [8]): Dose-dependent effect
- EC50 [4]: 6.8 µM

Structure (SMILES): CC(C)=CCC/C(C)=C/CC/C(C)=C/CSC[C@H](NC(=O)CCCCCN1CCN(C)CC1)C(=O)NC1CCCCCC1
- Ki [6]: 17.6 µM
- Activity (Homo sapiens): Dose-dependent effect
- EC50 [1]: 6.2 µM
- Activity (BXPC-3 [7]): Dose-dependent effect
- logD [2]: 5.44
- Activity (MIA PaCa-2 [8]): Dose-dependent effect
- EC50 [4]: 2.7 µM

Structure (SMILES): CC(C)=CCC/C(C)=C/CC/C(C)=C/CSc1ccccc1C(=O)O [SALIRASIB]
- EC50 [1]: > 20 µM
- logD [2]: 3.43
- Activity (BXPC-3 [3]): inactive
- EC50 [4]: > 20 µM
- Activity (MIA PaCa-2 [5]): inactive

Structure (SMILES): CC(C)=CCC/C(C)=C/CC/C(C)=C/CSC[C@H](NC(=O)CCCCCN1CCN(C)CC1)C(=O)N1CCCC1
- Ki [6]: 20 µM
- Activity (Homo sapiens): Dose-dependent effect
- EC50 [1]: 3.2 µM
- Activity (BXPC-3 [7]): Dose-dependent effect
- logD [2]: 3.82
- Activity (MIA PaCa-2 [8]): Dose-dependent effect
- EC50 [4]: 6 µM

Structure (SMILES): CC(C)=CCC/C(C)=C/CC/C(C)=C/CSC[C@H](NC(=O)CCCCCN1CCN(C)CC1)C(=O)NC1CC1
- Ki [6]: 13.8 µM
- Activity (Homo sapiens): Dose-dependent effect
- EC50 [1]: 6.3 µM
- Activity (BXPC-3 [7]): Dose-dependent effect
- logD [2]: 3.66
- Activity (MIA PaCa-2 [8]): Dose-dependent effect
- EC50 [4]: 10.4 µM
